Results of several laboratories.
Each line is one published result; the experiments were not run side by side.
Target: Serine/threonine-protein kinase ULK2 (ULK2, Homo sapiens, UniProt Q8IYT8)
Sequence (Q8IYT8 1-1036, as in one of the studies): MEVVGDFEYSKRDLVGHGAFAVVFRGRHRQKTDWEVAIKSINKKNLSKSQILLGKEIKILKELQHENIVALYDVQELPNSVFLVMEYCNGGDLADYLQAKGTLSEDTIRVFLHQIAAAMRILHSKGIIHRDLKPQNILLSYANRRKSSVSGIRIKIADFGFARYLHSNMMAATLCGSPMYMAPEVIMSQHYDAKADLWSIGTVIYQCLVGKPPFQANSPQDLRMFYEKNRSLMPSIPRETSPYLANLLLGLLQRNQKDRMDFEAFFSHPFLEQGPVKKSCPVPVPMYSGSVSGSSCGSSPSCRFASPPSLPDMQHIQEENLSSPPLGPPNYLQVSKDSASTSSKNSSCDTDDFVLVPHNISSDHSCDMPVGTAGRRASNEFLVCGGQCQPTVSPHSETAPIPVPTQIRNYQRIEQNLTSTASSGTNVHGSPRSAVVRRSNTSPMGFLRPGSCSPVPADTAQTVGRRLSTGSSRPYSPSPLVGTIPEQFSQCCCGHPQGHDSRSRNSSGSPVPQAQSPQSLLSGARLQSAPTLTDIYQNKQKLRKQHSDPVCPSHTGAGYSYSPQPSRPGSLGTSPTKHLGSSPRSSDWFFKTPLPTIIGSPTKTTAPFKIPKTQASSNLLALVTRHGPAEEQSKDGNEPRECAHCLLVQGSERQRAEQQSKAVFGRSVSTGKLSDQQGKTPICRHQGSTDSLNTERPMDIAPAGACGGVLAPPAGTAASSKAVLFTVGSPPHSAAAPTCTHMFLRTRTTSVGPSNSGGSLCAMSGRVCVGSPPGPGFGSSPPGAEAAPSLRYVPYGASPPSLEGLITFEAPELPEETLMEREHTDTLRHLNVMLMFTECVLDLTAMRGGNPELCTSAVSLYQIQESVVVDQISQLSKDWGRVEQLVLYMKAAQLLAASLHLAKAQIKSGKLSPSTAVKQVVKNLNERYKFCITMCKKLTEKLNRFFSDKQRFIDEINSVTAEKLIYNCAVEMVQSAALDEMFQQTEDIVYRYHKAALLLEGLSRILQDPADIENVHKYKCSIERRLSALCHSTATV

observed | technique | tested at | remaining binding | SMILES
cell-free assay | competition with immobilised ligand | 0.1 µM | 100% | COCCOc1nc(-c2ccc(Cl)nc2)nc2c1CN(C(=O)c1ncn3ccccc13)CC2
binding |  | 1 µM | 100% | N[C@@H]1CCN(c2nccc(-c3cnn4ncccc34)n2)C1
binding | competition with immobilised ligand | 1 µM | 12% | Cc1cnc(Nc2ccc(C(=O)N3CCC(N4CCCC4)CC3)cc2)nc1-c1cc2ccccc2s1
cell-free assay | competition with immobilised ligand | 1 µM | 100% | COc1cc(-c2cn(C3CCc4c(F)cccc4N(CC(F)(F)F)C3=O)nn2)ccc1-n1cnc(C)c1 (stereo not shown)
binding | competition with immobilised ligand | 1 µM | 96% | C=CC(=O)N1CCC(C(=O)NCC(=O)N2CCN(c3nc(-c4cnc(N)nc4C(F)F)nc(N4CCOCC4)n3)CC2)CC1
cell-free assay | competition with immobilised ligand | 1 µM | 100% | COc1ccc2c(c1)O[C@H](c1ccc(OC)c(OC)c1)C[C@@H]2NC(=O)C1(c2ccc3c(c2)OC(F)(F)O3)CC1
binding | competition with immobilised ligand | 1 µM | 31% | O=C(c1ccc(Nc2ncc(Cl)c(-c3ccc(Cl)s3)n2)cc1)N1CCC(N2CCCC2)CC1
cell-free assay | competition with immobilised ligand | 5 µM | 100% | COc1ncc2cc3ccccc3nc2c1C#N
binding | competition with immobilised ligand | 50 nM | 92% | C[C@@H]1CN(c2ccc3ncc(-c4ccc5[nH]nc(C6CC6)c5c4)n3n2)C[C@H](C)O1
cell-free assay | competition with immobilised ligand | 1 µM | 75% | CCC(=O)N[C@H]1CC[C@@H](C(=O)N(C)c2ccc(-c3nc4ccccc4o3)cc2)C1
binding | competition with immobilised ligand | 1 µM | 100% | CCN1CCN(Cc2ccc(C(=O)Nc3ccc(C)c(Oc4ccc5c(c4)CC(=O)N5)c3)cc2C(F)(F)F)CC1
cell-free assay | competition with immobilised ligand | 10 µM | 30% | COC(=O)Nc1nc2ccc(C(=O)c3ccccc3)cc2[nH]1
cell-free assay | competition with immobilised ligand | 1 µM | 94% | CSc1cccnc1N1CCN(Cc2nc3ccccc3[nH]2)CC1
binding | competition with immobilised ligand | 1 µM | 51% | COc1cnc(Nc2cccc(S(N)(=O)=O)c2)nc1N1CCN(c2ccccc2)C(=O)C1
binding |  | 1 µM | 74% | CC1CCCN1c1nccc(-c2cnn3ncccc23)n1 (stereo not shown)
binding | competition with immobilised ligand | 1 µM | 81% | O=C(NCC1CCOCC1)c1n[nH]cc1NC(=O)c1c(F)cccc1F
binding |  | 1 µM | 100% | CN(C)c1nccc(-c2cnn3ncccc23)n1
cell-free assay | competition with immobilised ligand | 1 µM | 100% | NS(=O)(=O)c1cc(NC(=O)C2(c3ccccc3Cl)CC2)ccc1Oc1cccc(Cl)c1
binding |  | 1 µM | 59% | c1cnn2ncc(-c3ccnc(N4CCC45COC5)n3)c2c1
cell-free assay | competition with immobilised ligand | 1 µM | 92% | CS(=O)(=O)c1cc(C2(NC(=O)c3cncc4c3cnn4-c3ccc(F)cc3)CC2)ccn1
binding |  | 1 µM | 63% | C[C@H]1CCN(c2nccc(-c3cnn4ncccc34)n2)C1
binding | competition with immobilised ligand | 1 µM | 62% | O=C(NCCCN1CCOCC1)c1ccc(Nc2nccc(-c3cc4ccccc4s3)n2)cc1
cell-free assay | competition with immobilised ligand | 1 µM | 100% | CCS(=O)(=O)c1cc2cc(C[C@](O)(CC(C)(C)c3ccc(F)cc3C(N)=O)C(F)(F)F)[nH]c2cn1
binding |  | 1 µM | 100% | F[C@@H]1CCN(c2nccc(-c3cnn4ncccc34)n2)C1
binding | competition with immobilised ligand | 0.1 µM | 70% | C[C@@H](c1ccc(-n2cnc3c(N)ncnc32)cc1)N1CCc2nn(C)c(Cc3ccccc3)c2C1=O
